Source: ChEMBL document CHEMBL4311941, “Development of Multifunctional Histone Deacetylase 6 Degraders with Potent Antimyeloma Activity” (J Med Chem, 2019)
Activity calls are given as the source filed them. The calls are words filed in the database; no cut-off is given here.

Experiments:
[1] = target: T1, Protein cereblon/Protein deacetylase HDAC6 (Homo sapiens, UniProt Q9UBN7+Q96SW2); experiment: Protac activity at CRBN/HDAC6 in human MM1S cells assessed as HDAC6 degradation at 10 to 100 nM measured after 6 hrs by Western blot analysis; format: cell-based
Target sequence in this assay (Q96SW2 whole entry, looked up): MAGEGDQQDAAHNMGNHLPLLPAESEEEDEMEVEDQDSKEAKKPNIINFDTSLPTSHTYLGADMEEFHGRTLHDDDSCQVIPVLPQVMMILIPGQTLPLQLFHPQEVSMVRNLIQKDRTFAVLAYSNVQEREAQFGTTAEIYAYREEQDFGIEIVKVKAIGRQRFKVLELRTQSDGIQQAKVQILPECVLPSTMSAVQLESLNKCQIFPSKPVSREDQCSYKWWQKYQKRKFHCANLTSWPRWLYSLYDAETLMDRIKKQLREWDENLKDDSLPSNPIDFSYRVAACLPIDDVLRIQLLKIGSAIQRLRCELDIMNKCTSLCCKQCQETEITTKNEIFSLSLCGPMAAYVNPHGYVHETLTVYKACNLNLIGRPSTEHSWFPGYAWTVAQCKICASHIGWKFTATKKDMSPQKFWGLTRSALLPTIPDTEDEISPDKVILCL
Target sequence in this assay (Q9UBN7 whole entry, looked up): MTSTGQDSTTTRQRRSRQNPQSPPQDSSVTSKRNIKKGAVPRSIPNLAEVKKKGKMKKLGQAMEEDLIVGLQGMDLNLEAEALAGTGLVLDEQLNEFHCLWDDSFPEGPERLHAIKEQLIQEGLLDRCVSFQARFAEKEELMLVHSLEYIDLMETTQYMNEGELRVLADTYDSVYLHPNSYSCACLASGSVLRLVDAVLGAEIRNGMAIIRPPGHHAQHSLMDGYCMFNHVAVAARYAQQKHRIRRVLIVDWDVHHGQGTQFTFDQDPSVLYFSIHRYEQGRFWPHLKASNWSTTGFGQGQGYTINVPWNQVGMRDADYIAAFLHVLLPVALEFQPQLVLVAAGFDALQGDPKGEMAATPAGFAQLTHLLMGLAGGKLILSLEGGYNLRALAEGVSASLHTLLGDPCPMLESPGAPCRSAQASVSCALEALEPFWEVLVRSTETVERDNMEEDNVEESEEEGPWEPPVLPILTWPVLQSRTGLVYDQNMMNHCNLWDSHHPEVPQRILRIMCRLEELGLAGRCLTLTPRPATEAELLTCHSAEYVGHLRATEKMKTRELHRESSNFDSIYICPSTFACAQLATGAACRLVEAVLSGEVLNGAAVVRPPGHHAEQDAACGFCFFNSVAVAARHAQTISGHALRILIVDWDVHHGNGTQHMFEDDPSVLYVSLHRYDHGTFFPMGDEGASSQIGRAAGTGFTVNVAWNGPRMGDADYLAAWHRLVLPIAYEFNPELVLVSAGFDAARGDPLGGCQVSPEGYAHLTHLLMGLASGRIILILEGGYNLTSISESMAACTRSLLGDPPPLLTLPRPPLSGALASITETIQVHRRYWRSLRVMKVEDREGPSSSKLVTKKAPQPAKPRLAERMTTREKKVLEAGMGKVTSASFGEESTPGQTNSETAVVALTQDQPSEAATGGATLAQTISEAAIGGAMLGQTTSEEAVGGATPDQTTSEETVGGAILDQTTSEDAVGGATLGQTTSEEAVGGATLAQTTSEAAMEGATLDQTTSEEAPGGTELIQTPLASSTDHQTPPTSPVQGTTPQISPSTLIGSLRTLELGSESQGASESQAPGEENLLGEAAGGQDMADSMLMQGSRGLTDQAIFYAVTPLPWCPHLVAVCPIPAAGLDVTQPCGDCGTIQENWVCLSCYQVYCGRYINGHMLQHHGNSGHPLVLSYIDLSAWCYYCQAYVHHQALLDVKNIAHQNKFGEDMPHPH

[2] = target: T1, Protein cereblon/Protein deacetylase HDAC6; experiment: Protac activity at CRBN/HDAC6 in human HepG2 cells assessed as HDAC6 degradation up to 1 uM incubated for 6 hrs by Western blot analysis; format: cell-based
Target sequence in this assay (Q96SW2 whole entry, looked up): as the sequence (Q96SW2 whole entry, looked up) above
Target sequence in this assay (Q9UBN7 whole entry, looked up): as the sequence (Q9UBN7 whole entry, looked up) above

MM1.S [3] = experiment: Antiproliferative activity against human MM1S cells assessed as reduction in cell viability at 1 uM measured after 72 hrs by resazurin dye based assay; format: functional
[4] = target: T1, Protein cereblon/Protein deacetylase HDAC6; experiment: Protac activity at CRBN/HDAC6 in human MM1S cells assessed as HDAC6 degradation measured after 6 hrs by ELISA; format: cell-based
Summary of the method: (§1)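 In-cell ELISA: MM1S cells (5 × 10^4 per well) seeded overnight, treated 6 h (dosed as 5× medium; 0.1 nM–1 μM or 10/100 nM). Fixed in 8% formaldehyde/TBS, permeabilized with 0.1% Triton X, peroxidase quenched with 1% H2O2, blocked in 5% BSA. Anti-HDAC6 rabbit mAb (1:1000, 2 h) then HRP secondary; TMB read as OD450 − OD570. Background wells lacked primary antibody. Signal normalized to Janus Green and to DMSO wells, n = 3. DC50/Dmax from three-parameter fit.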
Target sequence in this assay (Q9UBN7 whole entry): as the sequence (Q9UBN7 whole entry, looked up) above
Target sequence in this assay (Q96SW2 whole entry): as the sequence (Q96SW2 whole entry, looked up) above

[5] = target: T1, Protein cereblon/Protein deacetylase HDAC6; experiment: Protac activity at CRBN/HDAC6 in human MM1S cells assessed as HDAC6 degradation measured after 6 hrs by ELISA relative to control; format: cell-based; summary of the method: as §1
Target sequence in this assay (Q96SW2 whole entry, looked up): as above
Target sequence in this assay (Q9UBN7 whole entry, looked up): as the sequence (Q9UBN7 whole entry, looked up) above

[6] = target: T1, Protein cereblon/Protein deacetylase HDAC6; experiment: Protac activity at CRBN/HDAC6 in human MM1S cells assessed as HDAC6 degradation at 100 nM measured after 6 hrs by Western blot analysis; format: cell-based
Target sequence in this assay (Q96SW2 whole entry, looked up): as the sequence (Q96SW2 whole entry, looked up) above
Target sequence in this assay (Q9UBN7 whole entry, looked up): as the sequence (Q9UBN7 whole entry, looked up) above

MM1.S [7] = experiment: Antiproliferative activity against human MM1S cells assessed as reduction in cell viability measured after 72 hrs by resazurin dye based assay; format: functional
Summary of the method: (§2)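 MM1S cells seeded at 1 × 10^4 per well, left overnight, then given compound or DMSO vehicle (added as 5× dosing medium) for 72 h at 37 °C, 5% CO2. Resazurin added (10× solution, 1 mg/mL), then incubated overnight at 37 °C. OD read at 570 and 600 nm. Viability is relative to vehicle, n = 3. Curves fitted as [inhibitor] vs response (three parameters); test range 0.3 nM–3 μM.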

MM1.S [8] = experiment: Antiproliferative activity against human MM1S cells assessed as reduction in cell viability measured after 72 hrs by resazurin dye based assay relative to control; format: functional; summary of the method: as §2

Row | SMILES | Activity [1] | Activity (MM1.S [3]) | further results
1 | CCCCN(Cc1ccc(C(=O)NO)cc1)C(=O)Nc1ccc(OCCCCn2cc(CNc3ccc4c(c3)C(=O)N(C3CCC(=O)NC3=O)C4=O)nn2)cc1 (configuration not stated) | Active |  | Activity [2]: Active
2 | CCCCN(Cc1ccc(C(=O)NO)cc1)C(=O)Nc1ccccc1 |  | inactive | 
3 | CCCCN(Cc1ccc(C(=O)NO)cc1)C(=O)Nc1ccc(OCCn2cc(CNc3cccc4c3C(=O)N(C3CCC(=O)NC3=O)C4=O)nn2)cc1 (configuration not stated) |  |  | DC50 [4]: 3.41 nM; %max [5]: 88%
4 | Nc1cccc2c1C(=O)N(C1CCC(=O)NC1=O)C2=O (configuration not stated) |  | Active | 
5 | CCCCN(Cc1ccc(C(=O)NO)cc1)C(=O)Nc1ccc(OCCCCn2cc(CCNc3cccc4c3C(=O)N(C3CCC(=O)NC3=O)C4=O)nn2)cc1 (configuration not stated) | Active |  | 
6 | O=C(CCCCCCC(=O)N/N=C/c1ccc(OCCOCCOCCn2cc(CNc3cccc4c3C(=O)N(C3CCC(=O)NC3=O)C4=O)nn2)cc1)NO (configuration not stated) | Active | Active | DC50 [4]: 9.12 nM; %max [5]: 84.1%
7 | CCCCN(Cc1ccc(C(=O)NO)cc1)C(=O)Nc1ccc(OCCCn2cc(CCCNc3ccc4c(c3)C(=O)N(C3CCC(=O)NC3=O)C4=O)nn2)cc1 (configuration not stated) | Active |  | 
8 | CCCCN(Cc1ccc(C(=O)OC)cc1)C(=O)Nc1ccc(OCCCCCn2cc(CNc3cccc4c3C(=O)N(C3CCC(=O)NC3=O)C4=O)nn2)cc1 (configuration not stated) |  | Active | Activity [6]: inactive; EC50 (MM1.S [7]): 17.7 nM; Imax (MM1.S [8]): 44%
9 | CCCCN(Cc1ccc(C(=O)NO)cc1)C(=O)Nc1ccc(OCCCCCn2cc(CNc3ccc4c(c3)C(=O)N(C3CCC(=O)NC3=O)C4=O)nn2)cc1 (configuration not stated) | Active |  | 
10 | CCCCN(Cc1ccc(C(=O)NO)cc1)C(=O)Nc1ccc(OCCCCCn2cc(CNc3cccc4c3C(=O)N(C3CCC(=O)N(C)C3=O)C4=O)nn2)cc1 (configuration not stated) |  | inactive | Activity [6]: inactive
11 | CCCCN(Cc1ccc(C(=O)NO)cc1)C(=O)Nc1ccc(OCCn2cc(CCCNc3cccc4c3C(=O)N(C3CCC(=O)NC3=O)C4=O)nn2)cc1 (configuration not stated) | Active |  | DC50 [4]: 2.54 nM; %max [5]: 86.3%
